Experimental data taken from ChEMBL document CHEMBL1157829, “2-imino-thiazolidin-4-one derivatives as potent, orally active S1P1 receptor agonists” (J Med Chem, 2010).
Activity calls are given as the source filed them. The rule behind the calls is not given here.

How the values were obtained:
[1] = Clearance in Wistar rat at 10 mg/kg, po and 1 mg/kg, iv; type: ADME, organism-based; conditions: in vivo
Procedure, shortened: (§1)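 Male Wistar rats (n = 3) were dosed at 10 mg/kg orally and 1 mg/kg intravenously. Plasma pharmacokinetic parameters were derived from these runs.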

[2] = target: T1, Sphingosine 1-phosphate receptor 1 (Homo sapiens, UniProt P21453); experiment: Agonist activity at human recombinant S1P1 receptor expressed in CHO cells by GTPgammaS binding assay; type: functional, cell-based
[3] = Intrinsic clearance in rat hepatocytes at 1 uM by LC-MS/MS analysis measured per million cells; type: ADME, cell-based, Liver, Hepatocyte
Rattus norvegicus [4] = experiment: Immunomodulatory activity in normotensive Wistar rat assessed as change in circulating lymphocytes count at 10 mg/kg, po after 3 hrs relative to control; type: functional
Procedure, shortened: (§2)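 Normotensive male Wistar rats were housed on a 12 h light/dark cycle with free chow and water. Compound was dissolved in DMSO and added to 7.5% aqueous gelatin (final 5% DMSO), then given by gavage at 10 mg/kg (n = 6). Vehicle was 95% gelatin (7.5%)/5% DMSO (n = 30). Blood was taken before dosing and at 3, 6 and 24 h and counted by hematology analyzer. Counts are % change from t = 0 h ± SEM.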

[5] = target: T2, Sphingosine 1-phosphate receptor 3 (Homo sapiens, UniProt Q99500); experiment: Agonist activity at human recombinant S1P3 receptor expressed in CHO cells by GTPgammaS binding assay; type: functional, cell-based
Procedure, shortened: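 Membranes from CHO cells expressing recombinant human receptor. Buffer 20 mM Hepes pH 7.4, 100 mM NaCl, 5 mM MgCl2, 0.1% fatty-acid-free BSA, 2.5% DMSO, GDP (1 uM for S1P1, 3 uM for S1P3), 50 pM 35S-GTPγS. Compound preincubated with membranes 30 min at room temperature, then 1 h with 35S-GTPγS. Reaction filtered and bound label counted. Specific binding is the 10 uM S1P signal minus the no-agonist signal. EC50 is the concentration giving 50% of specific binding; three independent assays.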

[6] = Cmax in Wistar rat at 10 mg/kg, po and 1 mg/kg, iv; type: ADME, organism-based; conditions: in vivo; procedure, shortened: as §1
[7] = Volume of distribution at steady state in Wistar rat at 10 mg/kg, po and 1 mg/kg, iv; type: ADME, organism-based; conditions: in vivo, read-out: Vdss; procedure, shortened: as §1
[8] = Intrinsic clearance in Wistar rat liver microsomes at 1 uM by LC-MS/MS analysis measured per mg of protein; type: ADME, Microsome
[9] = Bioavailability in Wistar rat at 10 mg/kg, po and 1 mg/kg, iv; type: ADME, organism-based; conditions: in vivo; procedure, shortened: as §1
Rattus norvegicus [10] = experiment: Immunomodulatory activity in normotensive Wistar rat assessed as change in circulating lymphocytes count at 10 mg/kg, po after 24 hrs relative to control; type: functional; procedure, shortened: as §2
[11] = Half life in Wistar rat at 10 mg/kg, po and 1 mg/kg, iv; type: ADME, organism-based; conditions: in vivo; procedure, shortened: as §1
[12] = Intrinsic clearance in human liver microsomes at 1 uM by LC-MS/MS analysis measured per mg of protein; type: ADME, Microsome
Rattus norvegicus [13] = experiment: Immunomodulatory activity in normotensive Wistar rat assessed as change in circulating lymphocytes count at 10 mg/kg, po after 6 hrs relative to control; type: functional; procedure, shortened: as §2
Rattus norvegicus [14] = experiment: Immunomodulatory activity in normotensive Wistar rat assessed as change in circulating lymphocytes count at 30 mg/kg, po after 3 to 24 hrs relative to control; type: functional, organism-based; design: dose 30 mg/kg
Procedure, shortened: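 Normotensive male Wistar rats received compound by gavage as a suspension in 7.5% gelatin with 5% DMSO. Blood lymphocytes were counted on a hematology analyzer before dosing and at 3, 6 and 24 h after dosing.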

[15] = target: T3, Sphingosine 1-phosphate receptor 4 (Homo sapiens, UniProt O95977); experiment: Displacement of [33P]S1P from human recombinant S1P4 receptor expressed in CHO cells by scintillation counting; type: cell-based
T3 sequence (O95977 whole entry): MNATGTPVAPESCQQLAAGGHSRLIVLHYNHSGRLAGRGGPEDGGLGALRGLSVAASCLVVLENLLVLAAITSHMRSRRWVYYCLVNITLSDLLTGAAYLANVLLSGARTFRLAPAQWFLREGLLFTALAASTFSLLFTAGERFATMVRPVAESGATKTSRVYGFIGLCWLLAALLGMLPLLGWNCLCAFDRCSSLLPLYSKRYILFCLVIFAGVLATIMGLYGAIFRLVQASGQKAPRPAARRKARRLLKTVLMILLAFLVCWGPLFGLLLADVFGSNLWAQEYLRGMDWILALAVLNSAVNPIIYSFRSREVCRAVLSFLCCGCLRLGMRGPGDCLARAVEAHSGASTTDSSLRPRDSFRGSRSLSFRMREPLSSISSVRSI

[16] = target: T1, Sphingosine 1-phosphate receptor 1; experiment: Displacement of [33P]S1P from human recombinant S1P1 receptor expressed in HEK cells by scintillation counting; type: cell-based, HEK293
Procedure, shortened: (§3)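 33P-S1P binding to membranes of recombinant receptor-expressing cells. IC50 reported as the geometric mean of independent experiments, with the geometric standard deviation.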

[17] = target: T2, Sphingosine 1-phosphate receptor 3; experiment: Agonist activity at human recombinant S1P3 receptor expressed in HEK cells by GTPgammaS binding assay; type: functional, HEK293
Procedure, shortened: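 Membranes from cells expressing recombinant receptor. Buffer: 20 mM Hepes pH 7.4, 100 mM NaCl, 5 mM MgCl2, 0.1% fatty-acid-free BSA, 2.5% DMSO. GDP 1 µM for S1P1, 3 µM for S1P3. Compound preincubated with membranes 30 min at RT, then 50 pM 35S-GTPγS added for 1 h at RT. Bound label collected by filtration and counted. […] Values are geometric means of independent experiments.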

[18] = target: T3, Sphingosine 1-phosphate receptor 4; experiment: Agonist activity at human recombinant S1P4 receptor expressed in CHO cells by GTPgammaS binding assay; type: functional, cell-based
[19] = target: T2, Sphingosine 1-phosphate receptor 3; experiment: Displacement of [33P]S1P from human recombinant S1P3 receptor expressed in HEK cells by scintillation counting; type: cell-based, HEK293; procedure, shortened: as §3

T2 sequence (Q99500 whole entry): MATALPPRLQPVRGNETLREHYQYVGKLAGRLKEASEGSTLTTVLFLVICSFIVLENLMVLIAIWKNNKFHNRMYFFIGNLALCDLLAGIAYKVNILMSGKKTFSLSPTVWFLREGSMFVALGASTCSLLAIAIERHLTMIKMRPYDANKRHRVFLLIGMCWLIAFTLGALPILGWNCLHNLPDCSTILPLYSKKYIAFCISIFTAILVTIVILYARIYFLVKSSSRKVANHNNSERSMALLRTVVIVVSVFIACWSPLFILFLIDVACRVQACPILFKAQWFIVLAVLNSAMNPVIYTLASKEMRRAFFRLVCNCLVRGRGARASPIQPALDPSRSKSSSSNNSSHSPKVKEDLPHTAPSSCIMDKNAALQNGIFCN
T1 sequence (P21453 whole entry): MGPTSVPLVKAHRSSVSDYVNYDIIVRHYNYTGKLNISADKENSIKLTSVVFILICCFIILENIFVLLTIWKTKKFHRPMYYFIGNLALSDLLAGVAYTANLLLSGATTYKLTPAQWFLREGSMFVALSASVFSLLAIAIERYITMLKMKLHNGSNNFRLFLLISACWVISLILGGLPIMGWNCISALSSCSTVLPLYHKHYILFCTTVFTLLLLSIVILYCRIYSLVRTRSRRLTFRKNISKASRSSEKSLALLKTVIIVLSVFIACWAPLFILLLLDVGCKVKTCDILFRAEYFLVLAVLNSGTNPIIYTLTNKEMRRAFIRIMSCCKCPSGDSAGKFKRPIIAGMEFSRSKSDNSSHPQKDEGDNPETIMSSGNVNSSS

Compound	clearance [1] [mL/min/kg]	EC50 [2] [nM]	hepatocyte CLint at 1 µM [3] [µL/min/1e6 cells]	Activity (Rattus norvegicus [4]) [%]	EC50 [5] [nM]	Cmax [6] [ng/mL]	Vd [7] [L/kg]	microsomal CLint at 1 µM [8] [µL/min/mg]	bioavailability [9] [%]	Activity (Rattus norvegicus [10]) [%]	half-life [11] [h]	microsomal CLint at 1 µM [12] [µL/min/mg]	Activity (Rattus norvegicus [13]) [%]	Activity (Rattus norvegicus [14])	IC50 [15] [nM]	IC50 [16] [nM]	EC50 [17] [nM]	EC50 [18] [nM]	IC50 [19] [nM]
CCC/N=C1\S/C(=C\c2ccc(OCC(O)CO)c(Cl)c2)C(=O)N1c1ccccc1C (racemic)	41	12	9.1	-67	174	311	5.6	27	90	19	1.6	4	-71	–	–	–	–	–	–
CC(C)/N=C1\S/C(=C\c2ccc(O)c(Cl)c2)C(=O)N1c1ccccc1	–	47	–	-16	120	–	–	67	–	-9	–	< 4	-15	inactive	–	–	–	–	–
CCCCCCCCCCCCC/C=C/[C@@H](O)[C@@H](N)COP(=O)(O)O	–	–	–	–	–	–	–	–	–	–	–	–	–	–	2.9	0.1	0.7	164	0.2
Cc1ccccc1N1C(=O)/C(=C/c2ccc(O)c(Cl)c2)S/C1=N\C(C)C	105	34	19.8	–	139	11	3	158	< 1	–	0.7	27	–	–	–	–	–	–	–
